Experimental findings from ChEMBL document CHEMBL1147907, “Structure-based discovery of new small molecule inhibitors of low molecular weight protein tyrosine phosphatase” (Eur J Med Chem, 2007) are described below.

Molecules are shown by their SMILES. Calls of active or inactive are those of the source. No cut-off for these calls is given here.

One assay addresses T1, Low molecular weight phosphotyrosine protein phosphatase (Bos taurus) (UniProt P11064).
T1 sequence (whole entry): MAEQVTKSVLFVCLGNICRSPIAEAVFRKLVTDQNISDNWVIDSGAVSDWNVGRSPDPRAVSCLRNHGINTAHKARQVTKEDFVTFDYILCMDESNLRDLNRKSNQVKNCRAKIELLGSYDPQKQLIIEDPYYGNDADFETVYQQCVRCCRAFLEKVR
The experiment in a line: (§1) Inhibition of bovine low molecular weight PTP expressed in Escherichia coli […] cells. A digest of the protocol:
(§2)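 Enzyme held at 10 nM; p-nitrophenyl phosphate substrate at five final concentrations (0.4, 0.8, 1.2, 1.6, 2.0 mM) against four to five inhibitor concentrations; inhibitors kept as 100 mM DMSO stocks. Run at 37 °C in 40 mM sodium acetate pH 5.0, 150 mM NaCl, 1 mM TCEP. p-Nitrophenolate release read at 405 nm; competitive Ki derived.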
`Cc1ccc2nc(-c3cccnc3)cc(C(=O)Nc3ccc(CC(=O)O)cc3)c2c1`: the outcome was inactive.
On the same count and under the same terms, the result for `Cc1cc(C(=S)N2CCOCC2)c(C)n1-c1ccc(C(=O)O)cc1` reads “inactive”; that for `CS(=O)(=O)N1CCCC(C(=O)NCc2ccccc2Cl)C1` (centres undefined), “inactive”; that for `CS(=O)(=O)N1CCN(C2=C(Cl)C(=O)c3ccccc3C2=O)CC1`, “inactive”.
Still for that read-out and setting: the result for `O=C(O)c1ccc2c(c1)C1C=CCC1C(C(=O)O)N2` (centres undefined) reads “inactive”; that for `Cc1cc[n+](CCCS(=O)(=O)O)c2ccccc12`, “inactive”; that for `O=C(O)c1ccc2c(c1)c1c3n2CCNC3CCC1` (centres undefined), “inactive”.
On the same count and under the same terms, the result for `O=C(O)C1CSC(c2cc(Br)ccc2O)N1` (centres undefined) reads “inactive”; that for `O=C(O)C1CCC(CNCc2ccncc2)CC1` (centres undefined), “inactive”; that for `O=C(O)COc1ccc2c(c1)C(=O)CC1(CCCCC1)O2`, “inactive”.
On to `O=C(O)C1CC(=O)N(C2CCCCCC2)C1` (centres undefined), for which the result was inactive.
The same measure, in the same setting: the value for `O=C(O)C1CCN(S(=O)(=O)c2cccc3nsnc23)CC1` was “inactive”.
Still for that read-out and setting: the value for `Cc1ccc(N2C(=O)CC(N3CCC(C(=O)O)CC3)C2=O)cc1` (centres undefined) was “inactive”; that for `O=[N+]([O-])c1ccc(C2=Nn3c(nnc3-c3ccccc3)SC2)cc1` was “inactive”.
Turning to `O=C(O)CC(O)c1nc2ccccc2[nH]1` (centres undefined), the result was inactive.
Still for that read-out and setting: the result for `CCCOc1ccc(N2C(=O)CC(N3CCC(C(=O)O)CC3)C2=O)cc1` (centres undefined) reads “inactive”; that for `O=C(O)c1ccc(C2(c3ccc(C(=O)O)cc3)OC(=O)c3ccccc32)cc1`, “inactive”.
Turning to `COc1ccc(CN2CCN(S(C)(=O)=O)CC2)cc1OC`, the result was inactive.

The next assay concerns the target T2, Low molecular weight phosphotyrosine protein phosphatase (Bos taurus, UniProt P11064).
T2 sequence (P11064 whole entry): T1 sequence (whole entry)
Described as §1. A digest of the protocol:
as §2
What is called Ki is the dissociation constant of the complex between target and ligand, obtained from inhibition or displacement. Read a low Ki as a stronger hold on the target. Compound `O=C1N=C(Cc2cccn2-c2ccc(C(=O)O)cc2)C(=O)N1` gave an inhibitory constant (Ki) of 11 µM.
On the same count and under the same terms, the value for `O=C(O)c1ccc2c(c1)C1C=CCC1C(c1cccnc1)N2` (centres undefined) was more than 1000 µM.
For `O=C(O)c1ccc2c(c1)C1C=CCC1C(c1ccccc1)N2` (centres undefined), the inhibition constant (Ki) was more than 1000 µM.
The same measure, in the same setting: the result for `O=C(O)CCC(=O)N1CCc2cc(S(=O)(=O)NCc3cccs3)ccc21` reads more than 1000 µM; that for `O=C(O)c1ccc2[nH]c3c(c2c1)CSCC3`, 240 µM.
`O=C(O)CCC(=O)N1N=C(c2ccccc2)CC1c1ccccc1F` (centres undefined) yielded an inhibition constant (Ki) of more than 1000 µM.
Take `O=C(O)c1ccc2c(c1)C1C=CCC1C(c1ccccc1C(F)(F)F)N2` (centres undefined): the affinity corresponds to a Ki of 50 µM.
Still for that read-out and setting: the value for `O=C(O)c1ccc(C2Nc3c(F)cc(F)cc3C3C=CCC32)cc1` (centres undefined) was 910 µM; that for `O=C(O)c1ccc2c(c1)C1C=CCC1C(c1cccc(Br)c1)N2` (centres undefined) was 9 µM; that for `O=C(O)Cc1ccc2c(c1)[nH]c1ccc(Br)cc12` was 60 µM.
On the same count and under the same terms, the result for `O=C(O)Cc1ccc(C2C(=O)C3SC=CC3NC2=S)cc1` (centres undefined) reads 880 µM; that for `O=C(O)c1ccc(-n2nc(C(F)(F)F)c3c2CCCC3)cc1`, more than 1000 µM.
Turning to `CCn1c2c(c3cc(C(=O)O)ccc31)CCCC2=O`, the inhibition constant (Ki) is 610 µM.
For the compound `O=C(O)c1ccc2[nH]c3c(c2c1)CCCC3`, the inhibition constant (Ki) is more than 1000 µM.
Same read-out and setting: the value for `Cn1c(=O)oc2cc(S(=O)(=O)N3CCC(C(=O)O)CC3)ccc21` was more than 1000 µM; that for `CCn1c2ccc(CC(=O)O)cc2c2cc(CC(=O)O)ccc21` was 170 µM.
